Source: article PMC7615481 (The Journal of biological chemistry, 2023)
“Also recorded” adds a separate entry of the source. Positions of bridges follow the written chain, without caps; N, C: chain ends. Residues, ends and D or L forms follow the SMILES beside them.

Legend:
[1] = tested on: mhICD chimeric GC-C receptor; assay type: binding; conditions: words; Fig. 2H lower panel
mouse GC-C variant 2 [2] = assay: Radiolabeled ST binding to monolayers, mouse GC-C variant 2; conditions: monolayer HEK293E, Fig. 1E, three experiments
WT or GCD chimeric GC-C = assay type: binding; conditions: monolayers of HEK293E; Fig. 3E
mouse GC-C [3] = target: T1, mouse GC-C (Mus musculus, UniProt Q3UWA6); assay type: cell-based
T1 sequence (Q3UWA6 20-1072): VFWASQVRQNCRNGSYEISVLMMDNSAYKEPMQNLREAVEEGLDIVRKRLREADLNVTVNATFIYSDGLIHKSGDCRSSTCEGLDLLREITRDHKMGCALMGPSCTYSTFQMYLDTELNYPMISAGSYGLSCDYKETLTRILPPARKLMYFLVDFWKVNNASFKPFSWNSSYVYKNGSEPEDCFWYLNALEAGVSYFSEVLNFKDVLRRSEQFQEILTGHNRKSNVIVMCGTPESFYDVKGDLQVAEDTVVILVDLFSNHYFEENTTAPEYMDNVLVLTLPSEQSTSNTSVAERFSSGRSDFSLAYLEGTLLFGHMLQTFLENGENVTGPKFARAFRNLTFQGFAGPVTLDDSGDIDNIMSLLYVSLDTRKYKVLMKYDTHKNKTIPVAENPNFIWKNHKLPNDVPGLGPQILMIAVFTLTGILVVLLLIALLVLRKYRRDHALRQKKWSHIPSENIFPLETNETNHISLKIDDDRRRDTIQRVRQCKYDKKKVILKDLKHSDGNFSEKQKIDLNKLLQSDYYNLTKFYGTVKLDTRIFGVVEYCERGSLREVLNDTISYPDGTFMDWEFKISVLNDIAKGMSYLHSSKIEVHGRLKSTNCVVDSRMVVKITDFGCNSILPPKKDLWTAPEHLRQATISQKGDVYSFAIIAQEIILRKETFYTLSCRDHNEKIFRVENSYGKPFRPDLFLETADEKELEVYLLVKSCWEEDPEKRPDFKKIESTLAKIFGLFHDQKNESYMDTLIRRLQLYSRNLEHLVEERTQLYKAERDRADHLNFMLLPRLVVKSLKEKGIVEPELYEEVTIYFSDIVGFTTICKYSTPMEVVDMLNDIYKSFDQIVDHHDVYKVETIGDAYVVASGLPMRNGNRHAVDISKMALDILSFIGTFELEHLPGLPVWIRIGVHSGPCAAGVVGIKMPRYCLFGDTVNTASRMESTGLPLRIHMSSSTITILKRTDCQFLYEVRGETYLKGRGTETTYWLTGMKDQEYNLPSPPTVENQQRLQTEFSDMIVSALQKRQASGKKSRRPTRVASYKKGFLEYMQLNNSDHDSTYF

mouse GC-C variant 1 = assay: Ligand-stimulated cGMP production in HEK293E cells, mouse GC-C variant 1; assay type: cell-based; conditions: 10^−6 M ST, RIA, Fig. 1D
In short: (§1)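 HEK293E cells expressing the mouse GC-C variant were preincubated for 30 min at 37 °C in a humidified CO₂ incubator in DMEM-HG with serum, antibiotics and 500 μM IBMX. They were then exposed to medium alone or 10⁻⁶ M ST for 30 min. Monolayers were lysed in 0.1 N HCl, and cGMP was measured by RIA and normalized to cell-surface receptor amount. Representative of three independent experiments.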

mouse GC-C variant 2 [4] = assay: Ligand-stimulated cGMP production in HEK293E cells, mouse GC-C variant 2; assay type: cell-based; conditions: 10^−6 M ST, RIA, Fig. 1D
In short: as §1

hmCYC chimeric GC-C [5] = assay type: cell-based
human GC-C [6] = target: T2, human GC-C (Homo sapiens, UniProt P25092); conditions: ref [21]; cited from earlier work
T2 sequence (P25092 24-1073): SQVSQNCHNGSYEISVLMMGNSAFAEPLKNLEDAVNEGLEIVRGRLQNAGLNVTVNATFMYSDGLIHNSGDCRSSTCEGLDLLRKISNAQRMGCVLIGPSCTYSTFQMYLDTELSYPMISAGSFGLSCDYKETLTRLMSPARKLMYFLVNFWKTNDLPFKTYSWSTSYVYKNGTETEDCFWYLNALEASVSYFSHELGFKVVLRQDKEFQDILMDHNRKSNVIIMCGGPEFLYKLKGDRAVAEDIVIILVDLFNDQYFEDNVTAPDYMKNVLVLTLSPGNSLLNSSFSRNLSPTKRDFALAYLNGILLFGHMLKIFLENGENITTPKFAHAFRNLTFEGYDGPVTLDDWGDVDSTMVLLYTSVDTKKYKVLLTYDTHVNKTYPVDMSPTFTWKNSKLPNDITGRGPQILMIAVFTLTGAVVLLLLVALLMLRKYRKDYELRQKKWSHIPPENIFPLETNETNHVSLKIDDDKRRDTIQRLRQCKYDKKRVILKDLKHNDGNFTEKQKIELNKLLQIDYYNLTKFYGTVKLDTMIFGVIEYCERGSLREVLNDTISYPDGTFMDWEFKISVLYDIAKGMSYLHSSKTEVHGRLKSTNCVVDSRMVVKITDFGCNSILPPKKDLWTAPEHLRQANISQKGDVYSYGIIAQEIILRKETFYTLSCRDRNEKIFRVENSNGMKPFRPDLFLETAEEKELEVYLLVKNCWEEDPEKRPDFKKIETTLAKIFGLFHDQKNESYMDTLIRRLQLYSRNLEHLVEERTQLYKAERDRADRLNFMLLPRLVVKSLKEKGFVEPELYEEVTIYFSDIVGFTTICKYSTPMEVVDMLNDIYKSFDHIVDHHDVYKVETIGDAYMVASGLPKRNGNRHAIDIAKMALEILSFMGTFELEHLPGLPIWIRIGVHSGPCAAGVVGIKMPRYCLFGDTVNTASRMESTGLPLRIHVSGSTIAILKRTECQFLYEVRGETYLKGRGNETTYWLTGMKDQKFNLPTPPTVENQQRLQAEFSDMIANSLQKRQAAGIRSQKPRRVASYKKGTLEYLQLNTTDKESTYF

mice = conditions: mouse, in vivo; cited from earlier work
mice lacking GC-C = conditions: ref [12]; cited from earlier work
human GC-C [7] = target: T2, human GC-C; assay: In vitro GC assay, MnGTP as substrate, hGC-C; assay type: biochemical; conditions: 1 mM MnATP, 1 mM MnGTP; Fig. 4B
mouse GC-C [8] = target: T1, mouse GC-C; assay: In vitro GC assay, MnGTP as substrate, mGC-C; assay type: biochemical; conditions: 1 mM MnATP, 1 mM MnGTP; Fig. 4B
hmCYC chimeric GC-C [9] = assay: In vitro GC assay, MnGTP as substrate, hmCYC; assay type: biochemical; conditions: 1 mM MnATP, 1 mM MnGTP; Fig. 4B
mouse GC-C [10] = target: T1, mouse GC-C; assay: In vitro GC assay, MgGTP as substrate, with or without Lubrol, mGC-C; assay type: biochemical; conditions: 1 mM MgGTP, Fig. 4A
hmCYC chimeric GC-C [11] = assay: In vitro GC assay, MgGTP as substrate, Lubrol-stimulated, hmCYC; assay type: biochemical; conditions: 1 mM MgATP, 1 mM MgGTP, 0.1% Lubrol-PX; Fig. 4A
mhCYC chimeric GC-C = assay: In vitro GC assay, MgGTP as substrate, Lubrol-stimulated, mhCYC; assay type: biochemical; conditions: 1 mM MgATP, 1 mM MgGTP, 0.1% Lubrol-PX; Fig. 4A
[12] = tested on: chimeric receptor harboring the mouse KHD; assay type: biochemical; conditions: 0.1% Lubrol-PX, MgGTP
human GC-C [13] = target: T2, human GC-C; conditions: Mn2+ as metal ion; ref [25]; cited from earlier work
hGC-C = conditions: Mg2+ as metal ion cofactor, ref [25]; cited from earlier work
GC-CK516A [14] = conditions: Mg2+; ref [25]; cited from earlier work
GC-CK516A [15] = conditions: ref [25]; cited from earlier work
GC-C = conditions: in vitro; ref [38]; cited from earlier work

Molecule: CC(C)C[C@@H]1NC(=O)[C@H](CCC(=O)O)NC(=O)[C@@H]2CSSC[C@@H]3NC(=O)[C@H](C)NC(=O)[C@@H]4CCCN4C(=O)[C@H](CC(N)=O)NC(=O)[C@H](CSSC[C@H](NC(=O)[C@H](Cc4ccc(O)cc4)NC(=O)[C@H](CC(N)=O)NC(=O)[C@H](CO)NC(=O)[C@H](CO)NC(=O)[C@@H](N)CC(N)=O)C(=O)N2)NC(=O)[C@H](CSSC[C@@H](C(=O)N[C@@H](Cc2ccc(O)cc2)C(=O)O)NC(=O)CNC(=O)[C@H]([C@@H](C)O)NC3=O)NC1=O [ST] (H-NSSNYCCELCCNPACTGCY-OH; disulfide 6-11, 7-15, 10-18; N-terminus and C-terminus assumed)
- affinity to the ST peptide of the mhICD chimera [1]: reduced affinity to the ST peptide
- ligand binding ability of variant 2 (mouse GC-C variant 2 [2]): marked reduction in the ligand binding ability
- binding to ST of GCD chimeric receptors (WT or GCD chimeric GC-C): determined by the ECD
- accumulation of cGMP at saturating ST, mGC-C (mouse GC-C [3]): much reduced in comparison with cells expressing hGC-C
- intracellular cGMP accumulation, mGC-C lower than hGC-C (mouse GC-C [3]): ~ 10 fold
- cGMP levels on ST treatment, variant 1 (mouse GC-C variant 1): significant increase in cGMP levels
- cGMP levels on ST treatment, variant 2 (mouse GC-C variant 2 [4]): remained unchanged
- cGMP accumulation, hmCYC versus hGC-C (hmCYC chimeric GC-C [5]): log order reduction in cGMP accumulation when compared to hGC-C
- affinity of plasma membrane- and endoplasmic reticulum–associated hGC-C for ST (human GC-C [6]): comparable affinities
- accumulation of fluid in the gut of mice on ST treatment (mice): leads to the accumulation of fluid in the gut
- ST-induced fluid accumulation in mice lacking GC-C (mice lacking GC-C): resistant to ST-induced fluid accumulation

Molecule: Nc1ncnc2c1ncn2[C@@H]1O[C@H](COP(=O)(O)OP(=O)(O)OP(=O)(O)O)[C@@H](O)[C@H]1O [ATP]
- ATP-mediated inhibition of GC activity with MnGTP, hGC-C (human GC-C [7]): remained
- ATP-mediated inhibition of GC activity with MnGTP, mGC-C (mouse GC-C [8]): remained; also recorded: displayed ATP-mediated inhibition of MnGTP-mediated activity
- ATP-mediated inhibition of MnGTP-mediated activity, hmCYC (hmCYC chimeric GC-C [9]): displayed ATP-mediated inhibition of MnGTP-mediated activity
- ATP-mediated inhibition of Lubrol-stimulated GC activity, mGC-C (mouse GC-C [10]; 1 mM MgATP, 0.1% Lubrol-PX): lost and no allosteric inhibition of guanylyl cyclase activity and no inhibition of detergent-mediated activity by ATP
- ATP-mediated inhibition of Lubrol-stimulated GC activity, hmCYC (hmCYC chimeric GC-C [11]): retained
- ATP-mediated inhibition of Lubrol-stimulated GC activity, mhCYC (mhCYC chimeric GC-C): lost
- ATP inhibition of detergent-mediated activity, chimeric receptor harboring the mouse KHD [12]: no inhibition of detergent-mediated activity by ATP
- ATP inhibition of GC activity with Mn2+ (human GC-C [13]): inhibits GC activity when Mn^2+ is the metal ion used in assays
- ATP inhibition of Lubrol-stimulated GC activity (hGC-C): inhibits Lubrol-stimulated GC activity
- ATP inhibition of Lubrol-stimulated GC activity, GC-CK516A (GC-CK516A [14]): inhibition is lost
- ATP inhibition of GC activity with Mn2+, GC-CK516A (GC-CK516A [15]): inhibition is also seen
- ATP inhibition of MnGTP-mediated and detergent-mediated GC activity (GC-C): inhibit in vitro MnGTP-mediated and detergent-mediated GC activity

Molecule: MgGTP
- GC activity of mGC-C in the presence of MgGTP (mouse GC-C [10]; 4 mM free MgCl2, 37 °C 10 min, words): lower than that of hGC-C
